Test results as given in ChEMBL document CHEMBL1155222, “Synthesis and anticancer activity of N-bis(trifluoromethyl)alkyl-N'-thiazolyl and N-bis(trifluoromethyl)alkyl-N'-benzothiazolyl ureas” (2009).

Columns and labels:
Assay type in all cases: functional
UACC-62 = test: Anticancer activity against human UACC62 cells after 48 hrs by sulforhodamine B assay; details: UACC-62, 48 h
Method in brief: (§1)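 NCI 60-cell-line panel; cells grown in RPMI 1640 with 5% FBS and 2 mM L-glutamine, plated at 5000–40,000 cells/well and preincubated 24 h at 37 °C, 5% CO2. Compounds came from DMSO stocks diluted in medium with gentamicin and were tested at five final concentrations, 10^-4 to 10^-8 M, for 48 h. Cells were fixed with TCA, stained with SRB and read at 515 nm. GI50, TGI and LC50 were derived as log molar values.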

MDA-MB-435 = test: Anticancer activity against human MDA-MB-435 cells after 48 hrs by sulforhodamine B assay; details: MDA-MB-435, 48 h
Method in brief: (§2)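 NCI 60-cell-line screen. Cells grown in RPMI 1640 with 5% FBS and 2 mM L-glutamine, plated at 5000–40,000 cells/well, and preincubated 24 h at 37 °C under 5% CO2. Compounds were taken from DMSO stocks and tested at five final concentrations, 10^-4 to 10^-8 M, for 48 h. Cells were TCA-fixed, stained with 0.4% SRB, and read at 515 nm. GI50, TGI and LC50 were derived as log molar values.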

SW-620 = test: Anticancer activity against human SW620 cells after 48 hrs by sulforhodamine B assay; details: SW-620, 48 h; method in brief: as §1
M14 = test: Anticancer activity against human M14 cells after 48 hrs by sulforhodamine B assay; details: M14, 48 h; method in brief: as §2
COLO 205 = test: Anticancer activity against human COLO205 cells after 48 hrs by sulforhodamine B assay; details: COLO 205, 48 h; method in brief: as §2
SK-MEL-28 = test: Anticancer activity against human SK-MEL-28 cells after 48 hrs by sulforhodamine B assay; details: SK-MEL-28, 48 h; method in brief: as §2
CAKI-1 = test: Anticancer activity against human Caki1 cells after 48 hrs by sulforhodamine B assay; details: CAKI-1, 48 h; method in brief: as §2
OVCAR-8 = test: Anticancer activity against human OVCAR8 cells after 48 hrs by sulforhodamine B assay; details: OVCAR-8, 48 h; method in brief: as §2
T47D = test: Anticancer activity against human T47D cells after 48 hrs by sulforhodamine B assay; method in brief: as §1
OVCAR-5 = test: Anticancer activity against human OVCAR5 cells after 48 hrs by sulforhodamine B assay; details: OVCAR-5, 48 h; method in brief: as §2
SR = test: Anticancer activity against human SR cells after 48 hrs by sulforhodamine B assay; method in brief: as §1
UACC-257 = test: Anticancer activity against human UACC257 cells after 48 hrs by sulforhodamine B assay; details: UACC-257, 48 h; method in brief: as §1
NCI/ADR-RES = test: Anticancer activity against human NCI/ADR-RES cells after 48 hrs by sulforhodamine B assay; method in brief: as §2
LOX IMVI = test: Anticancer activity against human LOXIMVI cells after 48 hrs by sulforhodamine B assay; method in brief: as §2
SF-268 = test: Anticancer activity against human SF268 cells after 48 hrs by sulforhodamine B assay; details: SF-268, 48 h; method in brief: as §2
MOLT-4 = test: Anticancer activity against human MOLT4 cells after 48 hrs by sulforhodamine B assay; details: MOLT-4, 48 h; method in brief: as §2
SF-539 = test: Anticancer activity against human SF539 cells after 48 hrs by sulforhodamine B assay; details: SF-539, 48 h; method in brief: as §2
U-251 = test: Anticancer activity against human U251 cells after 48 hrs by sulforhodamine B assay; details: U-251, 48 h; method in brief: as §1
HOP-92 = test: Anticancer activity against human HOP92 cells after 48 hrs by sulforhodamine B assay; details: HOP-92, 48 h; method in brief: as §2
A549 = test: Anticancer activity against human A549 cells after 48 hrs by sulforhodamine B assay; details: A549, 48 h; method in brief: as §2
SN12C = test: Anticancer activity against human SN12C cells after 48 hrs by sulforhodamine B assay; method in brief: as §1
K562 = test: Anticancer activity against human K562 cells after 48 hrs by sulforhodamine B assay; details: K562, 48 h; method in brief: as §2
NCI-H460 = test: Anticancer activity against human NCI-H460 cells after 48 hrs by sulforhodamine B assay; details: NCI-H460, 48 h; method in brief: as §2
MDA-MB-231 = test: Anticancer activity against human MDA-MB-231 cells after 48 hrs by sulforhodamine B assay; details: MDA-MB-231, 48 h; method in brief: as §2
TK-10 = test: Anticancer activity against human TK10 cells after 48 hrs by sulforhodamine B assay; details: TK-10, 48 h; method in brief: as §1
HOP-62 = test: Anticancer activity against human HOP62 cells after 48 hrs by sulforhodamine B assay; details: HOP-62, 48 h; method in brief: as §2
BT-549 = test: Anticancer activity against human BT549 cells after 48 hrs by sulforhodamine B assay; details: BT-549, 48 h; method in brief: as §2
EKVX = test: Anticancer activity against human EKVX cells after 48 hrs by sulforhodamine B assay; method in brief: as §2
HCC 2998 = test: Anticancer activity against human HCC2998 cells after 48 hrs by sulforhodamine B assay; details: HCC 2998, 48 h; method in brief: as §2
SK-MEL-2 = test: Anticancer activity against human SK-MEL-2 cells after 48 hrs by sulforhodamine B assay; details: SK-MEL-2, 48 h; method in brief: as §2
UO-31 = test: Anticancer activity against human UO31 cells after 48 hrs by sulforhodamine B assay; details: UO-31, 48 h; method in brief: as §1
[1] = Anticancer activity against human Hs 578T cells after 48 hrs by sulforhodamine B assay; method in brief: as §2
IGROV-1 = test: Anticancer activity against human IGROV1 cells after 48 hrs by sulforhodamine B assay; details: IGROV-1, 48 h; method in brief: as §2
HCT-116 = test: Anticancer activity against human HCT116 cells after 48 hrs by sulforhodamine B assay; details: HCT-116, 48 h; method in brief: as §2
786-0 = test: Anticancer activity against human 786-0 cells after 48 hrs by sulforhodamine B assay; details: 786-0, 48 h; method in brief: as §2
SNB-19 = test: Anticancer activity against human SNB19 cells after 48 hrs by sulforhodamine B assay; details: SNB-19, 48 h; method in brief: as §1
CCRF-CEM = test: Anticancer activity against human CCRF-CEM cells after 48 hrs by sulforhodamine B assay; method in brief: as §2
SF-295 = test: Anticancer activity against human SF295 cells after 48 hrs by sulforhodamine B assay; details: SF-295, 48 h; method in brief: as §2
KM12 = test: Anticancer activity against human KM12 cells after 48 hrs by sulforhodamine B assay; details: KM12, 48 h; method in brief: as §2
SK-OV-3 = test: Anticancer activity against human SKOV3 cells after 48 hrs by sulforhodamine B assay; details: SK-OV-3, 48 h; method in brief: as §2
NCI-H322M = test: Anticancer activity against human NCI-H322M cells after 48 hrs by sulforhodamine B assay; method in brief: as §2
MCF7 = test: Anticancer activity against human MCF7 cells after 48 hrs by sulforhodamine B assay; details: MCF7, 48 h; method in brief: as §2
SK-MEL-5 = test: Anticancer activity against human SK-MEL-5 cells after 48 hrs by sulforhodamine B assay; details: SK-MEL-5, 48 h; method in brief: as §2
OVCAR-3 = test: Anticancer activity against human OVCAR-3 cells after 48 hrs by sulforhodamine B assay; details: OVCAR-3, 48 h; method in brief: as §2

## CCC(NC(=O)Nc1nccs1)(C(F)(F)F)C(F)(F)F
UACC-62
  GI50: 40.7 µM
MDA-MB-435
  GI50: 61.7 µM
SW-620
  GI50: 83.2 µM
M14
  GI50: 38 µM
COLO 205
  GI50: 74.1 µM
SK-MEL-28
  GI50: 72.4 µM
CAKI-1
  GI50: 83.2 µM
OVCAR-8
  GI50: 53.7 µM
T47D
  GI50: 38.9 µM
OVCAR-5
  GI50: > 100 µM
SR
  GI50: 30.2 µM
UACC-257
  GI50: 32.4 µM
NCI/ADR-RES
  GI50: 29.5 µM
LOX IMVI
  GI50: 72.4 µM
SF-268
  GI50: 60.3 µM
MOLT-4
  GI50: 30.9 µM
SF-539
  GI50: > 100 µM
U-251
  GI50: 40.7 µM
HOP-92
  GI50: 60.3 µM
A549
  GI50: 44.7 µM
SN12C
  GI50: 55 µM
K562
  GI50: 34.7 µM
NCI-H460
  GI50: 38.9 µM
MDA-MB-231
  GI50: 85.1 µM
TK-10
  GI50: 31.6 µM
HOP-62
  GI50: > 100 µM
BT-549
  GI50: 40.7 µM
EKVX
  GI50: 35.5 µM
HCC 2998
  GI50: 74.1 µM
SK-MEL-2
  GI50: 20 µM
UO-31
  GI50: 95.5 µM
[1]
  GI50: 52.5 µM
IGROV-1
  GI50: > 100 µM
HCT-116
  GI50: 46.8 µM
786-0
  GI50: > 100 µM
SNB-19
  GI50: > 100 µM
CCRF-CEM
  GI50: 19.5 µM
SF-295
  GI50: 52.5 µM
KM12
  GI50: 46.8 µM
SK-OV-3
  GI50: > 100 µM
NCI-H322M
  GI50: > 100 µM
MCF7
  GI50: 42.7 µM
SK-MEL-5
  GI50: 33.9 µM
OVCAR-3
  GI50: 61.7 µM
